ChEMBL document CHEMBL1131208, “Substituted 2-iminopiperidines as inhibitors of human nitric oxide synthase isoforms” (J Med Chem, 1998)

What was measured:
[1] = molecular target: Nitric oxide synthase (inducible and endothelial) (Homo sapiens) (UniProt P35228+P29474); test: Selectivity is the ratio between the IC50 values of heNOS and hiNOS; type: protein assay
In short: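 Recombinant human iNOS/eNOS expressed in Sf9 cells (baculovirus), partially purified by DEAE-Sepharose. Eight inhibitor concentrations were tested with 30 μM final L-arginine containing [3H]arginine, in Tris pH 7.6 with BSA, DTT, CaCl2, FAD, tetrahydrobiopterin and NADPH, 15 min at 37 °C. eNOS also had 40 nM calmodulin. [3H]citrulline was separated on cation-exchange resin and counted. Assays were run at least in duplicate; IC50 was derived.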

[2] = molecular target: Nitric oxide synthase, inducible (Homo sapiens, UniProt P35228); test: Inhibition of human Inducible nitric oxide synthase
Sequence of Nitric oxide synthase, inducible (P35228 whole entry): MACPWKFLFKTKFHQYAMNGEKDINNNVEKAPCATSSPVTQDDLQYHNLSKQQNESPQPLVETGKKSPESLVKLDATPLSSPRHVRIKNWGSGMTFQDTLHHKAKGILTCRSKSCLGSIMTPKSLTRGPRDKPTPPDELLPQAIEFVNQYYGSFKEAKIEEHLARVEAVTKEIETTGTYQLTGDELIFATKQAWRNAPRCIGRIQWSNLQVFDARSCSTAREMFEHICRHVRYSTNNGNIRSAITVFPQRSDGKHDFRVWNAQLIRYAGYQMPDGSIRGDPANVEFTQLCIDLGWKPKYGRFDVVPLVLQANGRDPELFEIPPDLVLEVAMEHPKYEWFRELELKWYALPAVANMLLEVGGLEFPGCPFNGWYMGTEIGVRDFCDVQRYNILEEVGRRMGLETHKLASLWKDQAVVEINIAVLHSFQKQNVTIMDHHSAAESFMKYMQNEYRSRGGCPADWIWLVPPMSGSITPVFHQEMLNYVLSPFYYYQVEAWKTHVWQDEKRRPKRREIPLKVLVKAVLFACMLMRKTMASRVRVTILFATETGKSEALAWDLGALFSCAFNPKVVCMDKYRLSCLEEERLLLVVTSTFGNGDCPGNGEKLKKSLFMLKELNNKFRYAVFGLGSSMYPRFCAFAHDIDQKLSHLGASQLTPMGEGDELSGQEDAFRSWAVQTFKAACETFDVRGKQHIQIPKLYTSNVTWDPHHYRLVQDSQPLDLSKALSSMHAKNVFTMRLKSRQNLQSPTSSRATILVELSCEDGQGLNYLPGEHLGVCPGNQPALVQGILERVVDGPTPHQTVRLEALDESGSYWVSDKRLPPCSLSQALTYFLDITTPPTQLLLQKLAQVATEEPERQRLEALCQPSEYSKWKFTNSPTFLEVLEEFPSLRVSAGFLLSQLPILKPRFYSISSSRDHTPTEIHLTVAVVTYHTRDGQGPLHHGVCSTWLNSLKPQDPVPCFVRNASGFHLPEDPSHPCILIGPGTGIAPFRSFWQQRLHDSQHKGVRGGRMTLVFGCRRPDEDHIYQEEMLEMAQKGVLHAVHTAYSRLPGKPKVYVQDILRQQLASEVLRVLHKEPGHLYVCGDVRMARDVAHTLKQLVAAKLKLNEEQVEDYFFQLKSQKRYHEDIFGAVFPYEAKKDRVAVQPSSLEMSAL

[3] = molecular target: T1, Nitric oxide synthase 3 (Homo sapiens, UniProt P29474); test: inhibition of human endothelial constitutive Endothelial nitric oxide synthase (heNOS)
T1 sequence (P29474 whole entry): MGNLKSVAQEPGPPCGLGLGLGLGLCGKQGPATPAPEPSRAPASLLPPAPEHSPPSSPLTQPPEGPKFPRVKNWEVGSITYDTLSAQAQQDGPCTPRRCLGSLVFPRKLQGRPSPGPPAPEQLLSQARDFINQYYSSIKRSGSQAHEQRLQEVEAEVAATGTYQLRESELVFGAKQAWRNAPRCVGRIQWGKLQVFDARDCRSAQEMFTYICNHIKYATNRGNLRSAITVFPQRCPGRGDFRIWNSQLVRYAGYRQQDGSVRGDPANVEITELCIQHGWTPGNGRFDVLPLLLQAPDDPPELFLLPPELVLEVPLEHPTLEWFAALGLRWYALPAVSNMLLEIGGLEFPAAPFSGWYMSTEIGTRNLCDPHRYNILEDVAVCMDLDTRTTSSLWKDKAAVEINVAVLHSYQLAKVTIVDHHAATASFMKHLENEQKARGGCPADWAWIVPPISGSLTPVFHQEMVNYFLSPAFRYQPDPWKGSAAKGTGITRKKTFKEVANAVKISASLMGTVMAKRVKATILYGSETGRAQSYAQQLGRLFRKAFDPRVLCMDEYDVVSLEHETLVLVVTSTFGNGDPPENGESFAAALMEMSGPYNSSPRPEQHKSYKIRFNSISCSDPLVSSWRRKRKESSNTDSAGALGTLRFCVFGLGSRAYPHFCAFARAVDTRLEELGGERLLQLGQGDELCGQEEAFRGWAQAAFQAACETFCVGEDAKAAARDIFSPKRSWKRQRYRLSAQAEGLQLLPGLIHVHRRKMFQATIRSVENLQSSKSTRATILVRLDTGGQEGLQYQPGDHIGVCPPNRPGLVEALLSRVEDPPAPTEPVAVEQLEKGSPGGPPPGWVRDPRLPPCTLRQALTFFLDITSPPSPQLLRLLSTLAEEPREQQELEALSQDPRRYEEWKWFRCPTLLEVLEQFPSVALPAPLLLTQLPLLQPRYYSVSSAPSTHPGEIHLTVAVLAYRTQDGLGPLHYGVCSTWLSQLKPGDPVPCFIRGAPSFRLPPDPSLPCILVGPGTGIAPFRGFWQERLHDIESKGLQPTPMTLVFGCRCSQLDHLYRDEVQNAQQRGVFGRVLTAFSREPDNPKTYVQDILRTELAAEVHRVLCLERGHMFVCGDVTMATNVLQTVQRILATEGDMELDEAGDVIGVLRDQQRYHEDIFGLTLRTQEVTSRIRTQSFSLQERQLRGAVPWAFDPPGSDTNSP

[4] = molecular target: Nitric oxide synthase 1 (Homo sapiens, UniProt P29475); test: Inhibition of human Neuronal nitric oxide synthase
Sequence of Nitric oxide synthase 1 (P29475 whole entry): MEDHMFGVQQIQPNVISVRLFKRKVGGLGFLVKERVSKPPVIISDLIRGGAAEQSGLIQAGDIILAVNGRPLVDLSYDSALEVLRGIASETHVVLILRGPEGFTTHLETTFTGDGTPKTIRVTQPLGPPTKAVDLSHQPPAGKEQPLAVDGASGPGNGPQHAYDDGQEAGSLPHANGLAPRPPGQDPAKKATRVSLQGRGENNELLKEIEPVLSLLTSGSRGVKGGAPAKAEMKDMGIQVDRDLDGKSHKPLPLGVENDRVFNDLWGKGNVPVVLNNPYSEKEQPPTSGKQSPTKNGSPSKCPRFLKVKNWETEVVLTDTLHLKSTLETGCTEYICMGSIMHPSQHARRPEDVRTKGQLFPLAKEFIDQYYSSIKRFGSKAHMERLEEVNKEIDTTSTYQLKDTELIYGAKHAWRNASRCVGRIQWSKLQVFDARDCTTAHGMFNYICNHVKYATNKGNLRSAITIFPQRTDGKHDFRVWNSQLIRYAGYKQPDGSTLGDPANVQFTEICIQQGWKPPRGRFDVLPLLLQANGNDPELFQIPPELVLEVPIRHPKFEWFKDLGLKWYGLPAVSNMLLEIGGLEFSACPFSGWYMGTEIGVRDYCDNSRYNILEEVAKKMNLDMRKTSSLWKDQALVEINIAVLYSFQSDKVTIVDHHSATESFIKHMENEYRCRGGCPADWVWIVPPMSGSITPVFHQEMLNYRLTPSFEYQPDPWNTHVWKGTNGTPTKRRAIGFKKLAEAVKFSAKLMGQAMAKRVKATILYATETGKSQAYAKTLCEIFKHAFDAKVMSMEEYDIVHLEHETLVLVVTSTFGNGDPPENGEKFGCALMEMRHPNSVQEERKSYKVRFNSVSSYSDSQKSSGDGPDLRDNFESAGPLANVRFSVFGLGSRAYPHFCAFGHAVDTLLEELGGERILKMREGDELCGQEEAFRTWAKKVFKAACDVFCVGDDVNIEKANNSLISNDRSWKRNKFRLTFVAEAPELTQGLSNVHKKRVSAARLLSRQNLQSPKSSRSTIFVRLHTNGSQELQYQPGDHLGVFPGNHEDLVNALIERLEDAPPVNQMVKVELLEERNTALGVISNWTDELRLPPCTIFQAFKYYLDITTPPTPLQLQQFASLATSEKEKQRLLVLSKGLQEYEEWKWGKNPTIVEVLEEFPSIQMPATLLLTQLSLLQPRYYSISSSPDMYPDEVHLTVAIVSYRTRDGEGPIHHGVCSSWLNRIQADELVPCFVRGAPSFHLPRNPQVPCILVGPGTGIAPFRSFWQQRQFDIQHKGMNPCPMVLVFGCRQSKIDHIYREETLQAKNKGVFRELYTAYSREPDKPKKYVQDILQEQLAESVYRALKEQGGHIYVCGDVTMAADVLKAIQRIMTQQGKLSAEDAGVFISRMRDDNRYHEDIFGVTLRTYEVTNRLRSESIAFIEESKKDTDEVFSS

[5] = system: Rattus norvegicus; test: Compound at an oral dose of 10 mg/Kg was tested in vivo for the inhibition of plasma nitrite levels in LPS-treated rats; type: functional
In short: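 Male Lewis rats dosed orally 1 h before intraperitoneal LPS (10–12.5 mg/kg) to induce iNOS. Plasma nitrite/nitrate measured 5 h after LPS by fluorometric assay. Percent inhibition is relative to LPS-only versus saline controls; n = 6 animals/dose.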

Sequence of Nitric oxide synthase (inducible and endothelial) (Homo sapiens) (P35228 whole entry, looked up, one chain of several): as the sequence (P35228 whole entry) above

Selectivity [1] | IC50 [2] [µM] | IC50 [3] [µM] | IC50 [4] [µM] | SMILES | inhibition in vivo at 10 mg/kg [5] [%]
5 | – | – | – | CCC1CCN=C(N)C1 (stereo not given) | –
– | > 100 | > 100 | > 100 | CNC1=NCCCC1 | –
1.6 | 3.4 | 5.3 | 5.9 | CC1(C)CCN=C(N)C1 | –
– | 5.1 | 58 | – | CC1CCC(N)=NC1 (stereo not given) | –
64 | – | – | – | NC1=NC(CC2CCCCC2)CCC1 (stereo not given) | –
– | 2.6 | 13 | 1.6 | CCC1CCNC(=N)C1 (stereo not given) | –
– | > 100 | > 100 | > 100 | CCCC1CCN=C(N)C1 (stereo not given) | –
0.5 | 6 | 3 | 0.7 | CC1CCCN=C1N (stereo not given) | –
– | > 100 | > 100 | > 100 | CN1CCCCC1=N | –
– | 0.1 | – | – | CC1CCN=C(N)C1 (stereo not given) | 87
16 | 8.7 | 142 | 5.3 | NC1=NC(C2CCCCC2)CCC1 (stereo not given) | 18
15 | 3.2 | 47 | 3.3 | NC1=NCCC(C(F)(F)F)C1 (stereo not given) | 24
2 | 99 | 218 | 28 | NC1=Nc2ccccc2CC1 | –
– | 1.1 | – | – | N=C1CCCCN1 | 62
11 | 0.2 | 2.2 | 0.5 | CCCC1CCCC(N)=N1 (stereo not given) | –
4 | 0.08 | 0.3 | 0.06 | CC1CC(N)=NC(C)C1 (stereo not given) | 98
– | – | – | 0.9 | NC1=NC(Cc2ccccc2)CCC1 (stereo not given) | –
4 | 0.5 | 2 | 0.5 | NC1=NC(C(F)(F)F)CCC1 (stereo not given) | –
1 | 0.5 | 0.6 | 0.4 | CC1CCCC(N)=N1 (stereo not given) | –
